{
  "source": "ChEMBL document CHEMBL5107962",
  "about": "“Covalent sortase A inhibitor ML346 prevents Staphylococcus aureus infection of Galleria mellonella” (RSC Med Chem, 2022)",
  "key": {"Procathepsin L [1]": {"molecular_target": "T1, Procathepsin L (Homo sapiens, UniProt P07711)", "assay": "Inhibition of cathepsin L (unknown origin) using Cbz-Phe-Arg-AMC as substrate preincubated for 5 mins followed by substrate addition and measured after 10 mins by fluorometric assay", "outline": "(§1)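 Cathepsin B solution (0.2 ng/µL) or cathepsin L solution (0.02 ng/µL) preincubated with compound at 40 °C for 5 min. Equal volume of pre-warmed Cbz-Phe-Arg-AMC solution added (40 µM for B, 80 µM for L). AMC fluorescence (ex 380/em 460 nm) read continuously for 10 min. Triplicates, two independent experiments, mean ± SEM.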"}, "Cathepsin B [2]": {"molecular_target": "T2, Cathepsin B (Homo sapiens, UniProt P07858)", "assay": "Inhibition of cathepsin B (unknown origin) using Cbz-Phe-Arg-AMC as substrate preincubated for 5 mins followed by substrate addition and measured after 10 mins by fluorometric assay", "outline": "as §1"}, "Cathepsin B [3]": {"molecular_target": "T2, Cathepsin B", "details": "dose 6.25 nM, time 15.0 min"}, "Procathepsin L [4]": {"molecular_target": "T1, Procathepsin L", "details": "dose 6.25 nM, time 15.0 min"}},
  "note": "Calls of active or inactive are those of the source. The rule behind the calls is not given here.",
  "data": [
    {"smiles": "CC(C)C[C@H](NC(=O)[C@H]1O[C@@H]1C(=O)O)C(=O)NCCCCN=C(N)N", "note": "[E-64]", "values": [
      {"measurement": "IC50", "setting": "Procathepsin L [1]", "value": 2.3, "unit": "nM"},
      {"measurement": "IC50", "setting": "Cathepsin B [2]", "value": 4.6, "unit": "nM"},
      {"measurement": "inhibition", "setting": "Cathepsin B [3]", "value": "Active"},
      {"measurement": "inhibition", "setting": "Procathepsin L [4]", "value": "Active"}
    ]}
  ]
}
